Test results: ChEMBL document CHEMBL3808349, “Antineoplastic Agents. 585. Isolation of Bridelia ferruginea Anticancer Podophyllotoxins and Synthesis of 4-Aza-podophyllotoxin Structural Modifications” (2016)
Values after ≈ are worked out from the molar mass of the structure shown.

How the values were obtained:
Assay type in all cases: functional
NCI-H460 = assay: Growth inhibition of human NCI-H460 cells measured after 48 hrs by sulforhodamine B assay; settings: NCI-H460, 48 h
Summary of the method: (§1)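 Cells were seeded in RPMI1640 with 5% fetal bovine serum and incubated 24 h before serial dilutions of sample were added. After 48 h exposure, cells were fixed with trichloroacetic acid and stained with sulforhodamine B, and optical density was read by plate reader.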

[1] = Growth inhibition of human KM20L2 cells measured after 48 hrs by sulforhodamine B assay; settings: KM-20L2, 48 h; summary of the method: as §1
P388 = assay: Growth inhibition of mouse P388 cells measured after 48 hrs by sulforhodamine B assay; settings: P388, 48 h, read-out: ED50 (the source's name)
[2] = Growth inhibition of human BxPC3 cells measured after 48 hrs by sulforhodamine B assay; settings: BXPC-3, 48 h; summary of the method: as §1
MCF7 = assay: Growth inhibition of human MCF7 cells measured after 48 hrs by sulforhodamine B assay; settings: MCF7, 48 h; summary of the method: as §1
[3] = Growth inhibition of human SF268 cells measured after 48 hrs by sulforhodamine B assay; settings: SF-268, 48 h; summary of the method: as §1
[4] = Growth inhibition of human DU145 cells measured after 48 hrs by sulforhodamine B assay; settings: DU-145, 48 h; summary of the method: as §1

SMILES: COc1cc(C2C3=C(COC3=O)N(CCc3ccc(Cl)cc3)c3cc4c(cc32)OCO4)cc(OC)c1OC (centres undefined)
- GI50 (NCI-H460): 0.3 µg/mL (≈ 0.56 µM)
- GI50 [1]: 0.37 µg/mL (≈ 0.69 µM)
- EC50 (P388): 2.6 µg/mL (≈ 4.85 µM)
- GI50 [2]: 0.54 µg/mL (≈ 1.01 µM)
- GI50 (MCF7): 0.34 µg/mL (≈ 0.634 µM)
- GI50 [3]: 0.35 µg/mL (≈ 0.653 µM)
- GI50 [4]: 0.31 µg/mL (≈ 0.578 µM)

SMILES: O=C1OCC2=C1C(c1cccc3c1OCO3)c1cc3c(cc1N2)OCO3 (centres undefined)
- GI50 (NCI-H460): 0.021 µg/mL (≈ 0.0598 µM)
- EC50 (P388): 0.17 µg/mL (≈ 0.484 µM)
- GI50 [2]: 0.065 µg/mL (≈ 0.185 µM)
- GI50 (MCF7): 0.0039 µg/mL (≈ 0.0111 µM)
- GI50 [3]: 0.0089 µg/mL (≈ 0.0253 µM)
- GI50 [4]: 0.041 µg/mL (≈ 0.117 µM)

SMILES: COc1cc(C2C3=C(COC3=O)N(CCc3ccccn3)c3cc4c(cc32)OCO4)cc(OC)c1OC (centres undefined)
- GI50 (NCI-H460): 0.34 µg/mL (≈ 0.677 µM)
- GI50 [1]: 0.29 µg/mL (≈ 0.577 µM)
- EC50 (P388): 2.5 µg/mL (≈ 4.97 µM)
- GI50 [2]: 0.38 µg/mL (≈ 0.756 µM)
- GI50 (MCF7): 0.32 µg/mL (≈ 0.637 µM)
- GI50 [3]: 0.33 µg/mL (≈ 0.657 µM)
- GI50 [4]: 0.42 µg/mL (≈ 0.836 µM)

SMILES: COc1cc(C2C3=C(COC3=O)N(CCCO)c3cc4c(cc32)OCO4)cc(OC)c1OC (centres undefined)
- GI50 (NCI-H460): 0.33 µg/mL (≈ 0.725 µM)
- GI50 [1]: 0.38 µg/mL (≈ 0.834 µM)
- EC50 (P388): 0.28 µg/mL (≈ 0.615 µM)
- GI50 [2]: 0.48 µg/mL (≈ 1.05 µM)
- GI50 (MCF7): 0.34 µg/mL (≈ 0.746 µM)
- GI50 [3]: 0.36 µg/mL (≈ 0.79 µM)
- GI50 [4]: 0.49 µg/mL (≈ 1.08 µM)

SMILES: COc1cc(C2C3=C(COC3=O)N(CCc3ccc(F)cc3)c3cc4c(cc32)OCO4)cc(OC)c1OC (centres undefined)
- GI50 (NCI-H460): 2.3 µg/mL (≈ 4.43 µM)
- GI50 [1]: 2.4 µg/mL (≈ 4.62 µM)
- EC50 (P388): 3.3 µg/mL (≈ 6.35 µM)
- GI50 [2]: 0.9 µg/mL (≈ 1.73 µM)
- GI50 (MCF7): 0.42 µg/mL (≈ 0.808 µM)
- GI50 [3]: 0.52 µg/mL (≈ 1 µM)
- GI50 [4]: 2.5 µg/mL (≈ 4.81 µM)

SMILES: COc1ccc(C2C3=C(COC3=O)Nc3cc(OC)c(OC)c(OC)c32)cc1O (centres undefined)
- GI50 (NCI-H460): 10.1 µg/mL (≈ 25.3 µM)
- EC50 (P388): 0.78 µg/mL (≈ 1.95 µM)
- GI50 [2]: 6.5 µg/mL (≈ 16.3 µM)
- GI50 (MCF7): 7 µg/mL (≈ 17.5 µM)
- GI50 [3]: 7.3 µg/mL (≈ 18.3 µM)
- GI50 [4]: > 10 µg/mL

SMILES: COc1cc(C2C3=C(COC3=O)Nc3cc(OC)c(OC)c(OC)c32)cc(OC)c1OC (centres undefined)
- GI50 (NCI-H460): 3.6 µg/mL (≈ 8.12 µM)
- EC50 (P388): 1.3 µg/mL (≈ 2.93 µM)
- GI50 [2]: 5.6 µg/mL (≈ 12.6 µM)
- GI50 (MCF7): 1.7 µg/mL (≈ 3.83 µM)
- GI50 [3]: 3.6 µg/mL (≈ 8.12 µM)
- GI50 [4]: 3.3 µg/mL (≈ 7.44 µM)

SMILES: COc1cc(C2C3=C(COC3=O)N(C3CCC3)c3cc4c(cc32)OCO4)cc(OC)c1OC (centres undefined)
- GI50 (NCI-H460): 0.028 µg/mL (≈ 0.062 µM)
- GI50 [1]: 0.032 µg/mL (≈ 0.0709 µM)
- EC50 (P388): 0.24 µg/mL (≈ 0.532 µM)
- GI50 [2]: 0.04 µg/mL (≈ 0.0886 µM)
- GI50 (MCF7): 0.026 µg/mL (≈ 0.0576 µM)
- GI50 [3]: 0.026 µg/mL (≈ 0.0576 µM)
- GI50 [4]: 0.047 µg/mL (≈ 0.104 µM)

SMILES: COc1cc(C2C3=C(COC3=O)N(C3CCCCC3)c3cc4c(cc32)OCO4)cc(OC)c1OC (centres undefined)
- GI50 (NCI-H460): 0.27 µg/mL (≈ 0.563 µM)
- GI50 [1]: 0.24 µg/mL (≈ 0.5 µM)
- EC50 (P388): 3.4 µg/mL (≈ 7.09 µM)
- GI50 [2]: 0.17 µg/mL (≈ 0.355 µM)
- GI50 (MCF7): 0.052 µg/mL (≈ 0.108 µM)
- GI50 [3]: 0.066 µg/mL (≈ 0.138 µM)
- GI50 [4]: 0.27 µg/mL (≈ 0.563 µM)

SMILES: COc1cc(C2C3=C(COC3=O)Nc3cc4c(cc32)OCO4)cc(OC)c1OC (centres undefined)
- EC50 (P388): 0.0018 µg/mL (≈ 0.00453 µM)

SMILES: COc1cc([C@@H]2c3cc4c(c(O[C@@H]5O[C@H](CO)[C@@H](O)[C@H](O)[C@H]5O)c3C[C@H]3COC(=O)[C@@H]32)OCO4)cc(OC)c1OC
- GI50 (NCI-H460): 0.28 µg/mL (≈ 0.486 µM)
- GI50 [1]: > 1 µg/mL
- EC50 (P388): 0.21 µg/mL (≈ 0.364 µM)
- GI50 [2]: > 1 µg/mL
- GI50 (MCF7): 0.85 µg/mL (≈ 1.47 µM)
- GI50 [3]: 0.27 µg/mL (≈ 0.468 µM)
- GI50 [4]: > 1 µg/mL

SMILES: COc1cc([C@@H]2c3cc4c(c(O)c3C[C@H]3COC(=O)[C@@H]32)OCO4)cc(OC)c1OC [BETA-PELTATIN A]
- GI50 (NCI-H460): 0.00077 µg/mL (≈ 0.00186 µM)
- GI50 [1]: 0.0076 µg/mL (≈ 0.0183 µM)
- EC50 (P388): 0.0031 µg/mL (≈ 0.00748 µM)
- GI50 [2]: 0.0012 µg/mL (≈ 0.0029 µM)
- GI50 (MCF7): 0.00055 µg/mL (≈ 0.00133 µM)
- GI50 [3]: 0.0004 µg/mL (≈ 0.000965 µM)
- GI50 [4]: 0.0021 µg/mL (≈ 0.00507 µM)

SMILES: COc1cc([C@@H]2c3cc4c(cc3C[C@H]3COC(=O)[C@@H]32)OCO4)cc(OC)c1OC [DESOXYPODOPHYLLOTOXIN]
- GI50 (NCI-H460): 0.0018 µg/mL (≈ 0.00452 µM)
- GI50 [1]: 0.0014 µg/mL (≈ 0.00351 µM)
- EC50 (P388): 0.029 µg/mL (≈ 0.0728 µM)
- GI50 [2]: 0.00044 µg/mL (≈ 0.0011 µM)
- GI50 (MCF7): 0.0027 µg/mL (≈ 0.00678 µM)
- GI50 [3]: 0.00056 µg/mL (≈ 0.00141 µM)
- GI50 [4]: 0.0017 µg/mL (≈ 0.00427 µM)

SMILES: COc1cc([C@H]2c3cc4c(cc3C[C@H]3COC(=O)[C@H]32)OCO4)cc(OC)c1OC [ISOPICRODEOXYPODOPHYLLOTOXIN]
- EC50 (P388): < 0.1 µg/mL

SMILES: COc1cc([C@@H]2c3cc4c(cc3[C@H](O)[C@H]3COC(=O)[C@H]23)OCO4)cc(OC)c1OC [PODOFILOX]
- EC50 (P388): 0.0043 µg/mL (≈ 0.0104 µM)
